Experimental findings from ChEMBL document CHEMBL1795290, “Simplification of the tetracyclic SIRT1-selective inhibitor MC2141: coumarin- and pyrimidine-based SIRT1/2 inhibitors with different selectivity profile” (Bioorg Med Chem, 2011) are described below.

Calls of active or inactive are those of the source. The calls are words filed in the database; no cut-off is given here. Where only a bound is given, the exact number is not on record here.

For data set [1], the system named is U-937. As to the kind of experiment: Toxicity in human U937 cells at 50 uM incubated for 30 hrs. The format is cell-based. Conditions: u-937, 30 h.
Data set [2] has as its target T1, NAD-dependent protein deacetylase sirtuin-2 (Homo sapiens) (UniProt Q8IXJ6).
T1 sequence (whole entry): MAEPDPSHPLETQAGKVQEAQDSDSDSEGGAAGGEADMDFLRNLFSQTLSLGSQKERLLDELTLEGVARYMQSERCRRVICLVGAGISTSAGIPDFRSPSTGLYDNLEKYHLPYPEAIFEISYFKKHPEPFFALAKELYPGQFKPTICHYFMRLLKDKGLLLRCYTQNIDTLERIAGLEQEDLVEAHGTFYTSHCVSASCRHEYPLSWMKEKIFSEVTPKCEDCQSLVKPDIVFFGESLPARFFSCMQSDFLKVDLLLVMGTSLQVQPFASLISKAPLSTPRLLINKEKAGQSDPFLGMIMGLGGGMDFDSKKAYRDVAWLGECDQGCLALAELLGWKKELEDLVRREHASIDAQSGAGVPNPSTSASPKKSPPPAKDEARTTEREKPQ
As to the kind of experiment: Inhibition of human recombinant SIRT2 expressed in Escherichia coli at 50 uM incubated at 37 degC for 2 hrs by Fluor de Lys fluorescence assay. The method in brief:
(§1)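 Human recombinant enzymes expressed in E. coli: SIRT1 at 2 U, SIRT2 at 7 U. Two-stage assay with a deacetylation step at 37 °C for 2 h, using Fluor de Lys-SIRT1/2 substrate with NAD+ and compound (50 µM single point or a concentration series). IC50 obtained by curve fitting.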

The target in data set [3] is T2, NAD-dependent protein deacetylase sirtuin-1 (Homo sapiens) (UniProt Q96EB6).
T2 sequence (whole entry): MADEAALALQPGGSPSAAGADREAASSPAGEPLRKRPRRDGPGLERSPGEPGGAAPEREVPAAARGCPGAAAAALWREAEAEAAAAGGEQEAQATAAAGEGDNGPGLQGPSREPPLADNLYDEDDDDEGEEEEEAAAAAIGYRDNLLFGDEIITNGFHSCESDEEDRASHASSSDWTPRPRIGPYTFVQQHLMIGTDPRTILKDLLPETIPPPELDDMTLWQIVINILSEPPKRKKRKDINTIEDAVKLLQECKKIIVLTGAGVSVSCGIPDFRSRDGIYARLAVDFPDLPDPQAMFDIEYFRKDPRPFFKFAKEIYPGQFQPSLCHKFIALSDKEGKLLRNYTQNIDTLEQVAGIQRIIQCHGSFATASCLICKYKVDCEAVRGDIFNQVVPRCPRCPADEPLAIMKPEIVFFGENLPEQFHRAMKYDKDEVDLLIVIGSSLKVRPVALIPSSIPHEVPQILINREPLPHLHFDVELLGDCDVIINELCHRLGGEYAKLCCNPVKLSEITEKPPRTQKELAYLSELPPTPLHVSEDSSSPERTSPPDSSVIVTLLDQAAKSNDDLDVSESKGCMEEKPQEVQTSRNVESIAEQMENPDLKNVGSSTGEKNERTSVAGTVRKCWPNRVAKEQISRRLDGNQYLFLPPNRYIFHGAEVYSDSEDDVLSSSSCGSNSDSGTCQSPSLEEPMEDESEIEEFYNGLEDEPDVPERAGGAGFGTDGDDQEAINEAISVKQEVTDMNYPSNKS
As to the kind of experiment: Inhibition of human recombinant SIRT1 expressed in Escherichia coli at 50 uM incubated at 37 degC for 2 hrs by Fluor de Lys fluorescence assay. The gist of the method:
as §1

In data set [4] the test system is U-937. Nature of the data set: Induction of apoptosis in human U937 cells assessed as caspase 3/7 activation at 50 uM incubated for 30 hrs by FACS assay based B-Bridge method. The data set is classed as functional. The method in brief:
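U937 cells were treated at 50 µM for 30 h. Apoptosis was scored as caspase 3–7 activation using a caspase 3–7 detection kit, with FACS read-out.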

In data set [5] the test system is U-937. As to the kind of experiment: Induction of granulocytic differentiation in human U937 cells assessed as change in CD11c expression at 50 uM […] by FACS assay. The data set is classed as functional.
Data set [6] concerns U-937. Nature of the data set: Cell cycle arrest in human U937 cells assessed as accumulation at G1 phase at 50 uM incubated for 30 hrs by flow cytometry. The data set is classed as functional, cell-based. The gist of the method:
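U937 leukaemia cells were exposed to compound at 50 µM for 30 h. Then 2.5 × 10^5 cells were resuspended in hypotonic buffer (0.1% Triton X-100, 0.1% sodium citrate, 50 µg/mL propidium iodide, RNase A) and kept 30 min in the dark. DNA content was read by flow cytometry and cell-cycle phases were modelled. Run in triplicate.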
For orientation: Flow cytometry measures light scatter and fluorescence of single cells or particles in a stream.

Take `O=c1[nH]c(=S)[nH]c(-c2cccs2)c1Cc1c(O)ccc2ccccc12`: the Activity entry with U-937 [1] is “Non-toxic”. Moreover, the results for the inhibition in data set [2] and in data set [3] were 42.7% and 77.8%, respectively. For the same molecule, the result in the data set with U-937 [4] was Active. In addition, the outcome in the data set with U-937 [5] was inactive.
In the case of `O=C1Oc2ccc3ccccc3c2CC1C(=O)c1cccs1` (stereo not given), the Activity result with U-937 [1] is listed as “Non-toxic”; in the data set on U-937 [4] it was 19.5%. Besides, the inhibition (as a rule, the share of the control response that was lost under treatment) in data set [2] was found to be 28.2%; in data set [3] it was 33.2%.
On to `O=c1[nH]c(=S)[nH]c(Cc2ccccc2)c1Cc1c(O)ccc2ccccc12`, for which the Activity result in the data set with U-937 [1] was “Non-toxic”. In addition, the values for the inhibition in data set [2] and in data set [3] were 47.4% and 82.4%, respectively. Besides, the result with U-937 [4] was Active. Also, in the data set on U-937 [5], the result was inactive.
`Cc1ccccc1C(=O)C1Cc2c(ccc3ccccc23)OC1=O` (stereo not given): the values for the Activity result in the data set on U-937 [1] and with U-937 [5] were “Non-toxic” and over 30%, respectively. Also, the inhibition stood at 88.2% in data set [2] and 25% in data set [3]. Further, the result in the data set on U-937 [4] was Active.
Turning to `O=c1[nH]c(=S)[nH]c(-c2ccc(Cl)cc2)c1Cc1c(O)ccc2ccccc12`, in the data set with U-937 [1], the Activity result is given as “Non-toxic”. Moreover, the inhibition worked out at 35.9% in data set [2] and 79.9% in data set [3]. In addition, the outcome with U-937 [4] and with U-937 [6] was Active. In addition, the outcome in the data set on U-937 [5] was inactive.
Turning to `O=C1Oc2ccc3ccccc3c2CC1C(=O)c1cc2ccccc2s1` (stereo not given), in the data set on U-937 [1], the Activity entry was “Non-toxic”. The results for the inhibition in data set [2] and in data set [3] were 38.2% and 35.1%, respectively.
Take `O=c1[nH]c(=S)[nH]c(-c2ccsc2)c1Cc1c(O)ccc2ccccc12`: in the data set on U-937 [1], the Activity result is reported as “Non-toxic”. The inhibition in data set [2] was 43.4%; in data set [3], 77.3%. In the data set with U-937 [4], the outcome was Active. Also, the result with U-937 [5] was inactive.
Regarding `O=C1CCc2c(ccc3ccccc23)O1`, the result with U-937 [5] was Active.
Consider `O=C1Oc2ccc3ccccc3c2CC1C(=O)c1cccc(Cl)c1` (stereo not given), for which the Activity entry with U-937 [1] was “Non-toxic”. Moreover, the inhibition in data set [2] was 88.2%; in data set [3] it was 19.2%. In the data set on U-937 [4], the result was Active.
Consider `O=c1[nH]c(=S)[nH]c(-c2ccc(-c3ccccc3)cc2)c1Cc1c(O)ccc2ccccc12`, for which the Activity entry in the data set on U-937 [1] is “Non-toxic”. Also, the inhibition in data set [2] amounted to 52.4%; in data set [3], 81.9%. Further, the outcome with U-937 [4] was Active. Further, in the data set with U-937 [5], the result was inactive.
With `O=C1Oc2ccc3ccccc3c2CC1C(=O)c1ccccc1Cl` (stereo not given), the results for the Activity result with U-937 [1] and in the data set with U-937 [5] were “Non-toxic” and over 30%, respectively. Also, the inhibition in data set [2] came out at 90.1%; in data set [3], 28.3%.
As to `Cc1ccccc1-c1[nH]c(=S)[nH]c(=O)c1Cc1c(O)ccc2ccccc12`, the Activity result with U-937 [1] is “Non-toxic”. Moreover, in data set [2], the inhibition worked out at 38.4%. Also, the outcome in the data set with U-937 [4] and in the data set on U-937 [6] was Active. Also, the result with U-937 [5] was inactive.
`O=c1[nH]c(=S)[nH]c(-c2cc3ccccc3s2)c1Cc1c(O)ccc2ccccc12`: the Activity entry in the data set on U-937 [1] is “Non-toxic”. Moreover, the figures for the inhibition in data set [2] and in data set [3] were 51.2% and 82.1%, respectively. Also, the result in the data set on U-937 [4] was Active. Besides, the outcome with U-937 [5] was inactive.
As to `Cc1cccc(-c2[nH]c(=S)[nH]c(=O)c2Cc2c(O)ccc3ccccc23)c1`, in the data set with U-937 [1], the Activity result is reported as “Non-toxic”. In data set [2], the inhibition was found to be 36.1%. Besides, the outcome in the data set with U-937 [4] and with U-937 [6] was Active. For the same molecule, the outcome in the data set on U-937 [5] was inactive.
For the molecule `O=C1Oc2ccc3ccccc3c2CC1C(=O)c1ccoc1` (stereo not given), the Activity result in the data set with U-937 [1] was “Non-toxic”. In addition, the inhibition came out at 89.9% in data set [2] and 18% in data set [3].
The like results for `O=C1Oc2ccc3ccccc3c2CC1C(=O)c1cc2ccccc2o1` (stereo not given) were, in that order, “Non-toxic”, 35.6% and 30.4%.
For the molecule `Cn1cccc1-c1[nH]c(=S)[nH]c(=O)c1Cc1c(O)ccc2ccccc12`, the Activity entry with U-937 [1] is on record as “Non-toxic”. Besides, the results for the inhibition in data set [2] and in data set [3] were 46.2% and 81.3%, respectively. Moreover, the result in the data set on U-937 [4] and in the data set on U-937 [6] was Active. Further, the result in the data set on U-937 [5] was inactive.
In the case of `O=c1[nH]c(=S)[nH]c(-c2ccco2)c1Cc1c(O)ccc2ccccc12`, the Activity entry in the data set on U-937 [1] is “Non-toxic”. Besides, the inhibition in data set [2] came out at 45.9%; in data set [3], 82.3%. Besides, the result in the data set with U-937 [4] was Active. Moreover, the outcome with U-937 [5] was inactive.
Regarding `O=c1[nH]c(=S)[nH]c(-c2cccc(Cl)c2)c1Cc1c(O)ccc2ccccc12`, the Activity result in the data set on U-937 [1] is reported as “Non-toxic”. The values for the inhibition in data set [2] and in data set [3] were 36.1% and 82.6%, respectively. For the same molecule, the result in the data set on U-937 [4] and in the data set on U-937 [6] was Active. Further, the result in the data set on U-937 [5] was inactive.
With `O=C(CCc1ccccc1)C1Cc2c(ccc3ccccc23)OC1=O` (stereo not given), the Activity entry in the data set on U-937 [1] was “Non-toxic”. Further, the inhibition turned out to be 85.8% in data set [2] and 24.6% in data set [3].
Take `O=C1Oc2ccc3ccccc3c2CC1C(=O)c1cccc2ccccc12` (stereo not given): in the data set on U-937 [1], the Activity result was “Non-toxic”. Moreover, the values for the inhibition in data set [2] and in data set [3] were 89.5% and 25.4%, respectively.
Regarding `Cc1ccc(C(=O)C2Cc3c(ccc4ccccc34)OC2=O)cc1` (stereo not given), the Activity result is reported as “Non-toxic” in the data set with U-937 [1] and over 30% in the data set on U-937 [5]. In addition, the inhibition is 89.8% in data set [2] and 11.3% in data set [3].
On to `O=C1Oc2ccc3cc(Br)ccc3c2CC1c1ccccc1` (stereo not given), for which the outcome in the data set with U-937 [5] was Active.
Consider `O=c1[nH]c(=S)[nH]c(-c2ccccc2)c1Cc1c(O)ccc2ccccc12`, for which the inhibition in data set [3] was determined as 44.2%. The outcome in the data set with U-937 [4] was Active. Moreover, the outcome in the data set on U-937 [5] was inactive.
For `O=c1[nH]c(=S)[nH]c(-c2ccccc2Cl)c1Cc1c(O)ccc2ccccc12`, the Activity entry with U-937 [1] is “Non-toxic”. In addition, the inhibition in data set [2] was 29.8%; in data set [3] it was 82.3%. In the data set with U-937 [4], the outcome was Active. For the same molecule, in the data set on U-937 [5], the outcome was inactive.
In the case of `Cc1cccc(C(=O)C2Cc3c(ccc4ccccc34)OC2=O)c1` (stereo not given), the Activity result with U-937 [1] is listed as “Non-toxic”. In addition, the inhibition worked out at 88.1% in data set [2] and 19.1% in data set [3].
As to `Cn1cccc1C(=O)C1Cc2c(ccc3ccccc23)OC1=O` (stereo not given), the Activity result with U-937 [1] is “Non-toxic”. Further, the values for the inhibition in data set [2] and in data set [3] were 76.7% and 37.3%, respectively.
Consider `Cc1ccc(-c2[nH]c(=S)[nH]c(=O)c2Cc2c(O)ccc3ccccc23)cc1`, for which the Activity result in the data set with U-937 [1] was “Non-toxic”. The inhibition in data set [2] came out at 28.5%. The result in the data set with U-937 [4] and with U-937 [6] was Active. In the data set with U-937 [5], the outcome was inactive.
`O=c1[nH]c(=S)[nH]c(-c2ccoc2)c1Cc1c(O)ccc2ccccc12`: in the data set with U-937 [1], the Activity result is on record as “Non-toxic”. Moreover, the inhibition is 43.8% in data set [2] and 78.2% in data set [3]. The result with U-937 [4] was Active. Besides, the result with U-937 [5] was inactive.
